Bioassay records: PubChem BioAssay, several laboratories
Only a selection was taken, and hits are over-represented in it overall.
NOD2 RIPK2 PPI – blocks binding of human NOD2 to RIPK2; O43353; CHO BLA complementation NOD2-RIPK2, CCF4 ratio; inhibition, % at 4.98 µM; 360,000 compounds, 0.38% hits; AID 624267; in the data active = inhibition above about 21%;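 note: 0% = vehicle only and 100% = reference blocker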
UPR CHOP act – apoptotic UPR (CHOP) activation; activation, % at 10 µM; CHO-CHOP luciferase reporter, luminescence; percent of tunicamycin response over DMSO baseline; 330,000 compounds, 0.34% hits;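 active = at 10 µM dose, activation of 40% or more, normalized to positive control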;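 note: 100% = tunicamycin at 10 µg/mL and 0% = DMSO alone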
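Test system: CHO-CHOP cells, stable luciferase reporter of PERK-eIF2a-CHOP signalling | Quantity: 500 CHO-CHOP cells per well | Buffer or medium: F12 plus 10% serum | Compound dosing: 10 µM single point, 0.5% DMSO | Schedule: 6 h compound treatment, 37 °C | Signal: Luciferase luminescence | Control set: Tunicamycin high control, DMSO low control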
TLR4 MyD88 comp – blocks binding of human TLR4 to MyD88 | 200,000 compounds, 0.18% hits | O00206+Q99836 | inhibition, % at 8.4 µM | HeLa CL3-4 TLR4/MyD88 BLA complementation, FRET ratio; in the data active = inhibition above about 25%;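 note: 0% = vehicle and 100% = reference inhibitor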
UPR XBP1 act – adaptive UPR (XBP1) activation. CHO-XBP1 luciferase reporter, IRE1-XBP1 UPR activation, luminescence; percent of tunicamycin response, DMSO as zero. activation, % at 20 µM. 330,000 compounds, 0.33% hits. AID 463104;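 active = versus positive control, 20 µM dose yields 30% or more activation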;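 note: 100% = tunicamycin at 10 µg/mL and 0% = DMSO only wells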
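incubation = overnight seeding at 37 °C, 6 h compound treatment at 37 °C | assay system = CHO-XBP1 cells stably carrying IRE1-XBP1-driven luciferase reporter | input = 1000 cells per well | detection = luciferase luminescence | dosing = single point, 20 µM final compound, 1% DMSO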
TLR9-MyD88 block – TLR9-MyD88 interaction inhibition; Q9NR96+Q99836; CHO BLA complementation TLR9-MyD88, CCF4 FRET ratio; inhibition, % at 4.98 µM; 340,000 compounds, 0.21% hits; AID 504734;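 active = inhibition above the mean over all tested compounds plus 3 SD, cut at about 21% in these data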;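 note: 0% = DMSO only wells and 100% = clavulanate BLA inhibitor control wells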
Target sequence (Q99836 whole entry, looked up): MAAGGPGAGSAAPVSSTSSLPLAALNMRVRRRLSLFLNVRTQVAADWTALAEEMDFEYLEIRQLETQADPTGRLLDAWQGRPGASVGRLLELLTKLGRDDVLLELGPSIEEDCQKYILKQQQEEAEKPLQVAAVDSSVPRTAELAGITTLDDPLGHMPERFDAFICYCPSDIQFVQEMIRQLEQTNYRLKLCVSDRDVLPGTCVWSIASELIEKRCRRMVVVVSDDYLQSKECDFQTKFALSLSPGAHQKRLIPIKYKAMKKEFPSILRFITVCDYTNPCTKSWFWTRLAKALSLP
Target sequence (Q9NR96 whole entry, looked up): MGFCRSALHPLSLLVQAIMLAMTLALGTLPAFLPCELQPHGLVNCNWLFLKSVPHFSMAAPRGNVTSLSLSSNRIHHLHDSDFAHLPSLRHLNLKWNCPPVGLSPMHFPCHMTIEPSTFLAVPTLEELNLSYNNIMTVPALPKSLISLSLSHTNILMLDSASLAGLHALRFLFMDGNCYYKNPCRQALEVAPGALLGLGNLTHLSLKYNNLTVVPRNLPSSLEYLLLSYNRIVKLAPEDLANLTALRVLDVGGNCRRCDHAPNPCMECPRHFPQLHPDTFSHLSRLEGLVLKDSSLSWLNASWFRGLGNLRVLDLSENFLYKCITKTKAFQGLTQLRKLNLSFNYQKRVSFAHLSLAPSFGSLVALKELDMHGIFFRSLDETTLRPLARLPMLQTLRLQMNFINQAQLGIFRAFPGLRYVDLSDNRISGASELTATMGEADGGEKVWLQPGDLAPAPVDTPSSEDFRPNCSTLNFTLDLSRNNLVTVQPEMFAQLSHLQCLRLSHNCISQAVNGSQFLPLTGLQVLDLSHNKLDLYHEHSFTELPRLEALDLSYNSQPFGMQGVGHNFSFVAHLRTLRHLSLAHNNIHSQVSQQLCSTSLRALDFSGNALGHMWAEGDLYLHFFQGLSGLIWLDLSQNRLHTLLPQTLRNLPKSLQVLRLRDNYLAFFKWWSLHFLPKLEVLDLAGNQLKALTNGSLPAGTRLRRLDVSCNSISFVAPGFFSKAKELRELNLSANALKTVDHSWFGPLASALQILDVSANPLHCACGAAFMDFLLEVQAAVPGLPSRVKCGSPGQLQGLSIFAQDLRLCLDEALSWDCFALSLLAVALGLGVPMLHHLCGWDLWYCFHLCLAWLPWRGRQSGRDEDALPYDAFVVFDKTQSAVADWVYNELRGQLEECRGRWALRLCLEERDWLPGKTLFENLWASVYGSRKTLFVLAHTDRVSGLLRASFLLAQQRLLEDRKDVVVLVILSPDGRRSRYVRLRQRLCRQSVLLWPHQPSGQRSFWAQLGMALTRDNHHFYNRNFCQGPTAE
CHOP inhibitor – inhibitors of CHOP induction in ER stress response; CHO-K1 CHOP-promoter luciferase, tunicamycin-induced, 15-18 h; 220,000 compounds, 3.8% hits; AID 2732; inhibition, % at 10 µM;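 active = compounds that reduced the stress-induced luciferase reporter signal by more than about 70% of percent inhibition, limit read from the data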;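 note: 0% = tunicamycin plus vehicle and 100% = wells without tunicamycin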
UPR CHOP confirm – confirmation of apoptotic unfolded protein response (CHOP) activators | shares compounds with UPR CHOP act | CHO-CHOP cells, CHOP-luciferase reporter luminescence; percent of tunicamycin response, DMSO as zero | activation, % at 10 µM | 1,000 compounds, 64% hits | AID 463112; in the data active = activation above about 33%;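 note: 0% = DMSO wells and 100% = tunicamycin 10 µg/mL wells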
* = called active by the depositor.

For Cc1ccc(-c2nnc(SCC(=O)Nc3nc4c(s3)CCCC4)n2C)cc1 the results were NOD2 RIPK2 PPI 10, UPR CHOP act 2, TLR4 MyD88 comp -6, UPR XBP1 act 4, TLR9-MyD88 block 0 and CHOP inhibitor 42.
Screening O=C(CCn1c(=O)sc2ccccc21)Nc1nc2ccccc2s1 returned NOD2 RIPK2 PPI -5, UPR CHOP act 3, TLR4 MyD88 comp -15, UPR XBP1 act -1, TLR9-MyD88 block 6 and CHOP inhibitor 43.
`COC(=O)c1sc2nc(C)cc(C)c2c1N` gave NOD2 RIPK2 PPI 4, UPR CHOP act 2, TLR4 MyD88 comp 9, UPR XBP1 act -3, TLR9-MyD88 block 18 and CHOP inhibitor 7.
`COC(=O)c1c(NC(=O)C(Cl)Cl)sc2c1C(C(=O)OC)CC2` (centres undefined) gave NOD2 RIPK2 PPI -1, UPR CHOP act 45*, UPR XBP1 act 18, TLR9-MyD88 block 0, CHOP inhibitor 80* and UPR CHOP confirm 30.
`CC(=O)Oc1ccc(OC(C)=O)c(SCCCCCN2CCOCC2)c1` gave NOD2 RIPK2 PPI -5, UPR CHOP act 73*, TLR4 MyD88 comp 3, UPR XBP1 act -4, TLR9-MyD88 block 2, CHOP inhibitor -220 and UPR CHOP confirm 33*.
COc1cccc(Oc2nnnn2-c2ccccc2)c1 was read as NOD2 RIPK2 PPI -125, UPR CHOP act 5, TLR4 MyD88 comp 10, UPR XBP1 act 2, TLR9-MyD88 block -5 and CHOP inhibitor -5.
For COc1ccc(C2C3=C(CC(C)(C)CC3=O)Oc3ncn(Cc4ccco4)c(=N)c32)cc1 (centres undefined) the results were NOD2 RIPK2 PPI -7, UPR CHOP act 44*, TLR4 MyD88 comp 3, UPR XBP1 act 0, TLR9-MyD88 block -7, CHOP inhibitor 38 and UPR CHOP confirm 0.
`CNC[C@@H](Cc1ccccc1)NC[C@@H](CC1CCCCC1)NCCCc1ccccc1` gave NOD2 RIPK2 PPI -4, UPR CHOP act 74*, UPR XBP1 act 2, TLR9-MyD88 block -5 and UPR CHOP confirm 34*.
Screening N#C/C(=C(/O)CN1CCCCC1)c1nc(-c2ccc(Cl)cc2)cs1 returned NOD2 RIPK2 PPI 1, UPR CHOP act 2, TLR4 MyD88 comp -3, UPR XBP1 act 3, TLR9-MyD88 block -13 and CHOP inhibitor 42.
Screening CCOC(=O)C(CC)(CC)C(=O)/C=C/c1cccc(Br)c1 returned NOD2 RIPK2 PPI -1, UPR CHOP act 54*, TLR4 MyD88 comp 0, UPR XBP1 act 3, TLR9-MyD88 block 4 and UPR CHOP confirm 70*.
`O=C(CN1CCN(S(=O)(=O)c2ccc(Cl)cc2)CC1)c1ccc(O)c(O)c1` gave NOD2 RIPK2 PPI -19, UPR CHOP act 71*, UPR XBP1 act 22, TLR9-MyD88 block 2 and UPR CHOP confirm 5.
COC(=O)C1=C(C(=O)OC)SC2(S1)C(C(=O)OC)=C(C(=O)OC)SC1=C2c2cccc(C)c2NC1(C)C was read as NOD2 RIPK2 PPI 3, UPR CHOP act 40*, TLR4 MyD88 comp -9, UPR XBP1 act 3, TLR9-MyD88 block -2, CHOP inhibitor 50 and UPR CHOP confirm 19.
For CC(C)S(=O)(=O)c1cnc(-c2ccccn2)nc1N the results were NOD2 RIPK2 PPI -7, UPR CHOP act 0, UPR XBP1 act -1, TLR9-MyD88 block 12 and CHOP inhibitor -11.
Screening Nc1ccn([C@@H]2O[C@H](CNCc3ccc(-c4cc(C(F)(F)F)ccc4Cl)o3)[C@@H](O)[C@H]2O)c(=O)n1 returned NOD2 RIPK2 PPI 3 and TLR9-MyD88 block 15.
Screening CCOC1(OCC)C(c2ccc(Cl)cc2)C(C#N)(C#N)C1(OCC)OCC (centres undefined) returned NOD2 RIPK2 PPI -8, UPR CHOP act -2, TLR4 MyD88 comp 4, UPR XBP1 act -3, TLR9-MyD88 block -12 and CHOP inhibitor 26.
For Cc1ccn2cc(-c3ccc(O)c(O)c3)nc2c1 the results were NOD2 RIPK2 PPI 3, UPR CHOP act 120*, UPR XBP1 act -4, TLR9-MyD88 block 2 and UPR CHOP confirm 57*.
